≈ marks a conversion by molar mass, not a printed value.
How the values were obtained:
Type in all cases: functional
[1] = system: Candida albicans; test: Antifungal activity against Candida albicans SC5314 after 48 hrs by broth microdilution method; details: SC5314, 48 h
Method in brief: (§1)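 MIC80 read by broth microdilution, with fluconazole as the positive antifungal agent. Values are reported in µg/mL as means of three independent experiments. Strains: wild-type SC5314 and DSY654, which lacks the Cdr1 and Cdr2 efflux pumps.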

[2] = system: Candida albicans; test: Antifungal activity against CDR1 and CDR2 efflux pump deficient Candida albicans DSY654 after 48 hrs by broth microdilution method; details: DSY654, 48 h; method in brief: as §1
[3] = system: Candida albicans; test: Antifungal activity against fluconazole-resistant Candida albicans 28A after 48 hrs by broth microdilution method
Method in brief: (§2)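 Clinical fluconazole-resistant isolates tested in broth microdilution with the compound alone. The endpoint is MIC80, the lowest concentration giving 80% growth inhibition, in µg/mL.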

[4] = system: Candida albicans; test: Synergistic antifungal activity against fluconazole-resistant Candida albicans 28A after 48 hrs in presence of fluconazole by broth microdilution checkerboard method
Method in brief: (§3)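 Checkerboard dose-response matrix on strain 28A with gradients of fluconazole and the test compound in RPMI 1640, read after 48 h at 35 °C. MIC80 is taken alone and in combination, and FICI is calculated. Synergy is FICI ≤0.5, indifference >0.5-4, and antagonism >4.0.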

[5] = system: Candida albicans; test: Potentiation of fluconazole-induced antifungal activity against fluconazole-resistant Candida albicans 28A assessed as fluconazole MIC80 after 48 hrs by broth microdilution checkerboard method; method in brief: as §3
[6] = system: Candida albicans; test: Potentiation of fluconazole-induced antifungal activity against fluconazole-resistant Candida albicans 28A after 48 hrs by broth microdilution checkerboard method; method in brief: as §3
[7] = system: Candida albicans; test: Synergistic antifungal activity against drug-resistant Candida albicans 28I after 48 hrs in presence of fluconazole by broth microdilution checkerboard method
Method in brief: (§4)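 Broth microdilution checkerboard of fluconazole crossed with the test compound against clinical FLC-resistant isolates. MIC80 is read for each agent alone and in combination, and FICI is calculated. Synergy is FICI ≤0.5, indifference >0.5-4, and antagonism >4.0.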

[8] = system: Candida albicans; test: Potentiation of fluconazole-induced antifungal activity against drug-resistant Candida albicans 28I assessed as fluconazole MIC80 after 48 hrs by broth microdilution checkerboard method; method in brief: as §4
[9] = system: Candida albicans; test: Potentiation of fluconazole-induced antifungal activity against drug-resistant Candida albicans 28I after 48 hrs by broth microdilution checkerboard method; method in brief: as §4
[10] = system: Candida albicans; test: Antifungal activity against drug-resistant Candida albicans 28I after 48 hrs by broth microdilution method; method in brief: as §2
[11] = system: Candida albicans; test: Antifungal activity against drug-resistant Candida albicans 28J after 48 hrs by broth microdilution method; method in brief: as §2
[12] = system: Candida albicans; test: Synergistic antifungal activity against drug-resistant Candida albicans 28J after 48 hrs in presence of fluconazole by broth microdilution checkerboard method; method in brief: as §4
[13] = system: Candida albicans; test: Potentiation of fluconazole-induced antifungal activity against drug-resistant Candida albicans 28J assessed as fluconazole MIC80 after 48 hrs by broth microdilution checkerboard method; method in brief: as §4
[14] = system: Candida albicans; test: Potentiation of fluconazole-induced antifungal activity against drug-resistant Candida albicans 28J after 48 hrs by broth microdilution checkerboard method; method in brief: as §4

SMILES	MIC80 [1]	MIC80 [2]	MIC80 [3]	MIC80 [4]	MIC80 [5]	fractional inhibitory concentration index (FICI) [6]	MIC80 [7]	MIC80 [8]	fractional inhibitory concentration index (FICI) [9]	MIC80 [10]	MIC80 [11]	MIC80 [12]	MIC80 [13]	fractional inhibitory concentration index (FICI) [14]
COc1ccc(-c2cc(-c3ccccc3)nn2CCO)c(O)c1OC	> 128 µg/mL	> 128 µg/mL	> 128 µg/mL	> 128 µg/mL	> 128 µg/mL	2	–	–	–	–	–	–	–	–
COc1ccc(-n2nc(-c3ccccc3)cc2-c2ccc(OC)c(OC)c2O)cc1	> 128 µg/mL	8 µg/mL (≈ 19.9 µM)	> 128 µg/mL	> 128 µg/mL	> 128 µg/mL	2	–	–	–	–	–	–	–	–
COc1cc(O)c(-c2cc(-c3ccccc3)n[nH]2)c(OC)c1	8 µg/mL (≈ 27 µM)	1 µg/mL (≈ 3.37 µM)	32 µg/mL (≈ 108 µM)	8 µg/mL	0.25 µg/mL	0.252	8 µg/mL	0.25 µg/mL	0.252	32 µg/mL (≈ 108 µM)	32 µg/mL (≈ 108 µM)	8 µg/mL	0.5 µg/mL	0.254
COc1ccc(-c2cn(-c3ccccc3)nc2-c2c(O)cc(OC)cc2OC)cc1	> 128 µg/mL	> 128 µg/mL	> 128 µg/mL	> 128 µg/mL	> 128 µg/mL	2	–	–	–	–	–	–	–	–
OC(Cn1cncn1)(Cn1cncn1)c1ccc(F)cc1F [FLUCONAZOLE]	2 µg/mL (≈ 6.53 µM)	0.25 µg/mL (≈ 0.816 µM)	> 128 µg/mL	–	–	–	–	–	–	> 128 µg/mL	> 128 µg/mL	–	–	–
